# Assay outcomes from PubChem BioAssay.
# SIRT5 inh: sirtuin-5 (human) deacylase inhibition; Purified SirT5, succinyl-peptide AMC, trypsin-coupled fluorescence; inhibition, % at 15 µM; Q9NXA8; 1.1% of 330,000 active; AID 652115; in the data active = inhibition above about 15%; inconclusive = no clear call, values can overlap the other calls
# S100A4 inh HTS: S100A4-myosin IIA interaction inhibition; P26447; S100A4/TAMRA-MyoIIA peptide fluorescence polarization; inhibition, % at 10.7 µM; 0.14% of 360,000 active;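 active = mean inhibition of at least 70% across replicates, with every replicate also reaching that level; inconclusive = mean inhibition reaches 70% but some replicates fall short; inactive = mean inhibition below 70%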
#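 Test system: S100A4 monomer protein. Medium: HEPES buffer with Ca2+, pH 7.2. Reagent: fluorescent myosin IIA peptide, 5 nM. Compound dosing: single-point compound testing. Timing: 5 min between mix addition and reading. Benchmarks: DMSO neutral and TFP positive wells.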
# E-sel inducer: E-selectin induction on HUVECs; P16581; HUVEC E-selectin immunofluorescence imaging; normalized: neutral wells 0, TNF-alpha wells 100; activation, % at 7.58 µM; 0.37% of 260,000 active; AID 686992;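 active = mean E-selectin-positive cell signal at least 10% of the positive control, reached in at least 60% of replicates, without over 20% cell loss; inconclusive = no rule given, readout overlaps actives, possibly toxicity-flagged; inactive = the rest, including those meeting only one limit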
# Target sequence (P16581 whole entry, looked up): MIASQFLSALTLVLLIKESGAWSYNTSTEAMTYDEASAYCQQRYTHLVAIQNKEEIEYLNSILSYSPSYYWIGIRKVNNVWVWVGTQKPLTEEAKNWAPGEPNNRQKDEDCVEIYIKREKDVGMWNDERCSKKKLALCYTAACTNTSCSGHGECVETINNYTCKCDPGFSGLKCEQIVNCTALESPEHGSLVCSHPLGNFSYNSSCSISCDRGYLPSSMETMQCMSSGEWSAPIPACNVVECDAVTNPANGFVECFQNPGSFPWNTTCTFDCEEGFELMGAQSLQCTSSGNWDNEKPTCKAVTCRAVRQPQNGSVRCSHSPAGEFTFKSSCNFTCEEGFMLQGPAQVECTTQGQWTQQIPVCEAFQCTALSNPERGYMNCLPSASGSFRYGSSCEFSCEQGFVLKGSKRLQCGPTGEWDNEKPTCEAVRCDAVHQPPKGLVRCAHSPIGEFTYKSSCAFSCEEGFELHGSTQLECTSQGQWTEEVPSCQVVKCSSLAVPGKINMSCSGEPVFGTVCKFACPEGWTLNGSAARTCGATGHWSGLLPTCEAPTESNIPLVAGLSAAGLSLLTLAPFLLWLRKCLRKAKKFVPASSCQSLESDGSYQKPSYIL
#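 Assay system: HUVEC, human umbilical vein endothelial cells / Amount: 3,000 HUVEC/well / Controls: TNF-alpha positive control, DMSO neutral control / Compound dosing: single concentration / Medium: EGM-2 over gelatin coat / Evaluation: percent E-selectin-positive cells / Signal: immunofluorescence imaging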
# miR-122 sensor: inhibitors of miR-122 in Huh7 cells; Huh7 miR-122 Renilla luciferase sensor, 48 h; neutral wells = 0, positive control = 100; activation (reporter increase), % at 12.5 µM; 0.3% of 340,000 active; AID 602342;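 active = mean replicate activation score at least 90 and every replicate individually at or above 90; inconclusive = only one of the two criteria met; inactive = neither criterion met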;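 note: higher luciferase means less miR-122 activity so hits act as miR-122 inhibitors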
# FGF22 binding: shifts melting point of recombinant human FGF22; recombinant FGF22 thermal shift, SYPRO orange fluorescence; percent of sucrose octasulfate shift, DMSO zero; activity (Tm shift, normalised), % at 9.99 µM; 1.5% of 340,000 active;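 active = mean Tm shift, scaled 0 neutral to 100 positive control, at about 1.3% or above, every replicate too, limit read from the data; inconclusive = no clear call, values can overlap the other calls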
# Numbers without * were called inactive; ? = inconclusive; . = no result given; [ ] = another dose, or the depositor's remark. Only some compounds are listed: those with a hit (about 2.5% of all), similar ones and a draw of the others.
SMILES,SIRT5 inh,S100A4 inh HTS,E-sel inducer,miR-122 sensor,FGF22 binding
Cc1ccc(S(=O)(=O)Nc2ccc3c(c2)C(=O)N([C@H](C)CO)C[C@H](C)[C@H](CN(C)C(=O)NC2CCCCC2)OCCCC[C@@H](C)O3)cc1,4,27,1,13[16.7 µM],0
O=C1NC(Cc2ccc(O)cc2)c2nc3ccc(F)cc3c(=O)n2-c2cc3ccccc3cc21 (centres undefined),29*,5,0,7,1
COc1ccc(CN2C[C@H](C)[C@@H](OC)CN(C)C(=O)c3ccc(NC(C)=O)cc3OC[C@@H]2C)cc1,1,8,-1,.,0
COc1ccc(NC(=O)[C@H](C)NC(N)=O)cc1S(=O)(=O)Nc1cc(C)ccc1Br,16*,3,0,46,0
Cc1cc(OCc2cc(C(=O)NC(C)c3c(C)nn(C)c3C)no2)cc(C)c1Cl (centres undefined),18*,3,0,0,0
COc1ccn(C2CCCCO2)c(=O)n1 (centres undefined),.,25,0,-6,43*
CC(C)CNC(C)C(=O)Nc1ccc(S(N)(=O)=O)cc1 (centres undefined),-2,3,.,.,43*
C[C@@H]1CN([C@@H](C)CO)C(=O)c2c(c3ccccc3n2C)-c2ccccc2CO[C@H]1CN(C)S(=O)(=O)c1ccsc1,.,5,0,.,0
C[C@H]1CN([C@@H](C)CO)C(=O)c2cc(NC(=O)C3CCCCC3)ccc2O[C@H]1CN(C)Cc1ccc(C(=O)Nc2ccccc2N)cc1,1,-2,29*,52[16.7 µM],0
Cc1ccnc(NC(NC(=O)C(C)C)(C(F)(F)F)C(F)(F)F)c1,-1,-2,136*,.,0
COc1ccc2c3c([nH]c2c1)[C@H](CO)N(C(=O)C1CCCC1)CC31CN(Cc2nccs2)C1,10,5,0,.,0
C[C@@H]1CN([C@H](C)CO)C(=O)c2cc(-c3cncnc3)cnc2O[C@@H]1CN(C)C(=O)Nc1ccc2c(c1)OCO2,-3,-1,0,4[16.7 µM],0
C[C@@H]1CN([C@H](C)CO)C(=O)Cc2cc(NS(=O)(=O)c3cccs3)ccc2O[C@H]1CN(C)S(=O)(=O)c1cccs1,.,.,0,5[16.7 µM],.
Cc1ccc(S(=O)(=O)Nc2ccc3c(c2)C(=O)N([C@@H](C)CO)C[C@H](C)[C@H](CN(C)C(=O)c2ccncc2)OCCCC[C@@H](C)O3)cc1,.,.,.,5[16.7 µM],0
O=C(N/C=C/n1cnc2cc(C(F)(F)F)ccc21)c1ccc(F)cc1,.,3,0,11,0
C[C@@H]1CN([C@@H](C)CO)C(=O)c2cccc(NS(=O)(=O)c3cccs3)c2O[C@@H]1CN(C)Cc1ccc(Cl)c(Cl)c1,-1,-13,23,1[16.7 µM],.
CC1CN(C)C(C)C/C1=N\Oc1ccc([N+](=O)[O-])cc1 (centres undefined),2,0,.,-19,0
Oc1ccc(-c2cnns2)c(O)c1,31*,-2,2,.,0
O=C(O)c1ccccc1-c1ccc(/C=C/c2cc(C(F)(F)F)[nH]c(=O)n2)o1,7,-22,28*,.,1
CC1CCCCN1CCCNC(=O)c1c(O)nc2ccccn2c1=O (centres undefined),-8,-4,1,0,0
COc1ccc2c3c(n(C)c2c1)[C@H](CO)N(C)CC31CCN(CC2CC2)CC1,.,.,0,.,0
C[C@@H]1CN([C@H](C)CO)C(=O)c2cc(N(C)C)ccc2O[C@@H]1CN(C)S(=O)(=O)c1ccc(Cl)cc1,1,3,.,98*[16.7 µM],-1
CCOC(=O)N1CCN(S(=O)(=O)c2ccc(C)c(C)c2C)CC1,.,.,.,4,.
C[C@H](CO)N1C[C@H](C)[C@H](CN(C)CC2CCCCC2)Oc2ccc(NC(=O)Nc3ccc4c(c3)OCO4)cc2C1=O,8,3,349*,59[16.7 µM],0
CCN(C(=O)COC(=O)c1ccc(Cl)c(S(=O)(=O)N2CCCCC2)c1)C1CCS(=O)(=O)C1 (centres undefined),-2,3,.,-2,0
SMILES,SIRT5 inh,S100A4 inh HTS,E-sel inducer,miR-122 sensor,FGF22 binding
COc1ccc2c3c(n(C)c2c1)[C@H](CO)N(C(=O)NC(C)C)CC31CN(C(=O)NC(C)C)C1,-1,-53,0,.,0
C[C@H]1CN([C@@H](C)CO)C(=O)Cc2cc(NS(=O)(=O)c3cccs3)ccc2O[C@@H]1CN(C)S(=O)(=O)c1cccs1,.,.,0,-2[16.7 µM],.
COc1ccccc1C(=O)N/C(=C/c1ccccc1)C(=O)NC(CCSC)C(=O)O (centres undefined),-2,0,.,.,0
O=[N+]([O-])c1ccc(CSc2nnc(SCc3ccccc3)s2)cc1,-2,-16,.,-8,44*
COc1ccc(/C=C/C(=O)Nc2cc(S(=O)(=O)N3CCOCC3)ccc2N2CCCC2)cc1OC,.,-3,.,.,43*
CC(=O)c1sc(NC(=O)c2ccc(C(C)(C)C)cc2)nc1C,1,-2,2,-1,41
COc1ccc2c(CC(=O)NNC(=O)c3cccs3)coc2c1,-1,-1,0,25,0
Cc1cc(C)c(OCCCCN(C)C)c(Br)c1,15*,-22,.,.,0
COC(=O)C[C@H]1CC[C@H]2[C@@H](COC[C@H](O)CN2S(=O)(=O)c2ccccc2OC)O1,17*,-5,0,-4[16.7 µM],0
Cc1ccc(-c2ccc(CN3C(C)C(=O)N(Cc4cn(Cc5ccco5)nn4)CCS3(=O)=O)cc2)c(C)c1 (centres undefined),27*,-8,0,-10,0
COc1ccccc1NC(=O)N[C@H]1CC[C@H](CCNS(=O)(=O)c2ccc(C)cc2)O[C@H]1CO,0,-3,1,.,.
